The source of these data is ChEMBL document CHEMBL5108061, “Lectin-Targeted Prodrugs Activated by Pseudomonas aeruginosa for Self-Destructive Antibiotic Release” (J Med Chem, 2022).

A short description of data set [1]: Metabolic stability in mouse liver microsomes assessed as intrinsic clearance measured per mg protein at 100 uM preincubated for 5 mins followed by NADPH addition and measured upto 60 mins by HPLC-MS/MS analysis. It is filed as ADME, Microsome. As to conditions: time 65 min, read-out: CLH. In short, it runs like this: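 Mouse liver microsomes (5 μL of 20 mg/mL) were mixed with 2 μL of 100 μM compound in 100 mM phosphate buffer and warmed 5 min at 37 °C. NADPH (10 μL of 20 mM) started the reaction, run in triplicate at 150 rpm. Samples were quenched with acetonitrile at 0–60 min and read by HPLC-MS/MS. Half-life came from linear regression of the 0-min-normalized areas, and CLint was derived from it.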
(In general: Liver microsomes are a subcellular fraction often used to study metabolism.)

Data set [2] can be described thus: Stability in human plasma assessed as half life at 1 uM and measured upto 240 mins by HPLC-MS/MS analysis. The format is ADME, cell-free. The settings on record: 4 h. In short, it runs like this:
(§1)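 Compound at 1 μM final in prewarmed mouse or human plasma (pH 7.4), 37 °C, sampled at 0–240 min; extracted with acetonitrile containing caffeine internal standard; HPLC-MS/MS, peak area normalized to internal standard and time 0; procaine and procainamide controls; ≥3 independent repeats.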

Data set [3] in a line: Drug uptake in human A549 cells assessed as intracellular accumulation at 10 ug/ml incubated for 15 to 60 mins by HPLC-MS/MS analysis. The format is ADME, cell-based. As to conditions: time 15-60 min, dose 10 µg/ml. In a few lines: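 A549 cells grown to 95% confluence in DMEM/10% FCS, exposed to 10 μg/mL compound for 15, 30 and 60 min at 37 °C; washed twice with PBS, lysed in MeOH; medium, washes and extracts extracted with MeOH containing caffeine internal standard and quantified by HPLC-MS/MS against calibration/QC samples; technical duplicates, two biological replicates.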

Data set [4] in a line: Stability in mouse plasma assessed as half life at 1 uM and measured upto 240 mins by HPLC-MS/MS analysis. As to conditions: 4 h. It is filed as ADME, cell-free. In short, it runs like this: as §1
The next data set has as its system Pseudomonas aeruginosa. The experiment in a line: Antibacterial activity against Pseudomonas aeruginosa PA14 assessed inhibition of bacterial growth incubated for 18 to 20 hrs by broth microdilution method. It is filed as functional. As to conditions: time 18-20 hrs. In a few lines: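 Broth microdilution per EUCAST in Müller-Hinton broth II, no matrix preincubation. […] Inoculum from overnight LB-agar colonies adjusted to OD600 0.08–0.13, diluted 1:100, final 5 × 10^5 cfu/mL.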
For orientation: In broth dilution the organism is exposed to a series of concentrations in liquid medium.

Data set [5] can be described thus: Metabolic stability in mouse liver microsomes assessed as half life at 100 uM preincubated for 5 mins followed by NADPH addition and measured upto 60 mins by HPLC-MS/MS analysis. The format is ADME, Microsome. The settings on record: time 65 min. In a few lines:
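Thawed mouse liver microsomes (20 mg/mL stock) were pre-incubated with compound (100 μM stock) in 100 mM phosphate buffer for 5 min at 37 °C. Reactions were started with NADPH (20 mM stock) and run in triplicate at 37 °C with shaking. Samples taken at 0, 5, 15, 30 and 60 min were quenched with acetonitrile and analysed by HPLC-MS/MS. Peak areas were normalised to 0 min, and half-life came from linear regression.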

Broadly, the MIC is the lowest concentration found to suppress growth. What is called half-life is how long it takes for the measured level to halve.

Take `Cl.N[C@H]1CCN(c2cc3c(cc2F)c(=O)c(C(=O)O)cn3C2CC2)C1`: the microsomal CLint at 100 µM in data set [1] is < 23 µL/min/mg. In addition, the t1/2 was 2.25 h in data set [2] and > 4 h in data set [4]. In addition, in data set [3], the Drug uptake stood at 2000 ng/mL. In the data set with Pseudomonas aeruginosa, this compound came in with an MIC of 0.027 µM. In data set [5], the half-life at 100 µM was > 1 h.
